Several values for one entry are separate records, joined by “and”; a condition that tells them apart may be missing. Identical values can stand only once. Activity calls are given as the source filed them. The rule behind the calls is not given here.
Columns and labels:
Mus musculus [1] = assay: Antagonistic activity against potassium cyanide induced cytotoxic hypoxia in male CF-1 mice at a dose of 20 mg/kg(p<0.05); assay type: organism-based; design: dose 20 mg/kg; conditions: in vivo
Rattus norvegicus = species on record: Rattus norvegicus; assay: Tested in vitro for the inhibition of iron-dependent lipid peroxidation against rat brain homogenates, by malondialdehyde (MDA) formation assay; assay type: functional
Mus musculus [2] = species on record: Mus musculus; assay: Lowest effective dosage in Mouse Head Injury Assay.; assay type: functional
How it was run: (§1)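 Unanesthetized male CF-1 mice (17-20 g), concussive head injury from 50-g weight dropped 18 cm (~900 g-cm). Vehicle (0.05 N HCl or 0.5% Tween 80) or drug, 0.001-30.0 mg/kg, iv bolus within 5 min postinjury (oral where indicated). Blind grip-string test at 1 h; groups of 20-25 mice, vehicle plus four dose groups; Duncan's multiple range test.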

Mus musculus [3] = assay: Tested in vivo for neuroprotectant activity against mouse head injury(MHI) model.; assay type: functional; how it was run: as §1
Mus musculus [4] = assay: Antagonistic activity against potassium cyanide induced cytotoxic hypoxia in male CF-1 mice at a dose of 10 mg/kg(p<0.05); assay type: organism-based; design: dose 10 mg/kg; conditions: in vivo
Mus musculus [5] = assay: Tested in vivo for neuroprotectant activity against mouse head injury(MHI) model; IA = Inactive; assay type: functional, organism-based; how it was run: as §1
Mus musculus [6] = assay: Antagonistic activity against potassium cyanide induced cytotoxic hypoxia in male CF-1 mice at a dose of 10 mg/kg; assay type: organism-based; design: dose 10 mg/kg; conditions: in vivo
Mus musculus [7] = species on record: Mus musculus; assay: Lowest effective dosage using in Mouse Head Injury Assay; assay type: functional; how it was run: as §1

Row | SMILES | IC50 (Rattus norvegicus; Rattus norvegicus, Brain) | Lowest effective dose (Mus musculus [2]) | Grip score (Mus musculus [3]) | other results
1 | Cc1c(C)c2c(c(C)c1O)CCC(C)(CN1CCN(Cc3ccccc3)CC1)O2.Cl.Cl (centres undefined) | 1000 nM | 0.01 mg/kg | 13 | LD50 (Mus musculus [1]): 181.4%; LD50 (Mus musculus [4]): 130%
2 | COc1ccccc1N1CCN(CC2(C)CCc3c(C)c(O)c(C)c(C)c3O2)CC1 (centres undefined) | 1000 nM |  |  | Grip score (Mus musculus [5]): inactive
3 | CC(=O)Oc1c(C)c(C)c2c(c1C)CCC(C)(C(=O)N1CCN(c3cc(N4CCCC4)nc(N4CCCC4)n3)CC1)O2 (centres undefined) | 17000 nM |  |  | 
4 | Cc1c(C)c2c(c(C)c1O)CCC(C)(C(=O)N1CCN(c3ccccn3)CC1)O2 (centres undefined) | 1000 nM | 0.01 mg/kg | 8.2 | 
5 | C[C@@H]1C[C@H]2[C@@H]3CCC4=CC(=O)C=C[C@]4(C)C3=CC[C@]2(C)[C@H]1C(=O)CN1CCN(c2cc(N3CCCC3)nc(N3CCCC3)n2)CC1 [TIRILAZAD] |  | 0.003 mg/kg | 14.5 | LD50 (Mus musculus [6]): 103.6%; LD50 (Mus musculus [1]): 128.4%
6 | Cc1c(C)c2c(c(C)c1O)CCC(C)(CN(C)CCc1ccccn1)O2 (centres undefined) | 177000 nM |  |  | 
7 | COc1ccc(CCNCC2(C)CCc3c(C)c(O)c(C)c(C)c3O2)cc1OC.Cl (centres undefined) | 1000 nM | 0.01 mg/kg | 8.4 | 
8 | CCNc1cccnc1N1CCN(CC2(C)CCc3c(C)c(O)c(C)c(C)c3O2)CC1.Cl.O (centres undefined) | 1000 nM | 0.01 mg/kg | 10.4 and 11.9 | 
9 | Cc1c(C)c2c(c(C)c1O)CCC(C)(C(=O)N(C)CCc1ccccn1)O2 (centres undefined) | 5400 nM |  |  | 
10 | COc1ccccc1N1CCN(C(=O)C2(C)CCc3c(C)c(O)c(C)c(C)c3O2)CC1 (centres undefined) | 15000 nM | 0.01 mg/kg | 12.8 | 
11 | CC(=O)Oc1c(C)c(C)c2c(c1C)CCC(C)(CN1CCN(c3cc(N4CCCC4)nc(N4CCCC4)n3)CC1)O2 (centres undefined) | 1500 nM | 1 mg/kg | 9.2 | 
12 | CCNc1cccnc1N1CCN(C(=O)C2(C)CCc3c(C)c(O)c(C)c(C)c3O2)CC1 (centres undefined) | 12000 nM |  |  | 
13 | Cc1c(C)c2c(c(C)c1O)CCC(C)(CNCCCc1ccccc1)O2 (centres undefined) | 1000 nM |  |  | 
14 | Cc1c(C)c2c(c(C)c1O)CCC(C)(C(=O)NCCc1ccccc1)O2 (centres undefined) | 1300 nM |  |  | 
15 | COc1ccc(CNCC2(C)CCc3c(C)c(O)c(C)c(C)c3O2)cc1OC (centres undefined) | 11000 nM |  |  | 
16 | Cc1c(C)c2c(c(C)c1O)CCC(C)(CN1CCN(c3cc(N4CCCC4)nc(N4CCCC4)n3)CC1)O2.Cl.Cl (stereo in doubt; 59) |  |  | 14.4 | IC50 (Rattus norvegicus): 1500 nM
17 | CCN(CC)c1ccc(N2CCN(C(=O)C3(C)CCc4c(C)c(O)c(C)c(C)c4O3)CC2)nc1N(CC)CC (centres undefined) | 200 nM |  |  | Grip score (Mus musculus [5]): inactive
18 | Cc1c(C)c2c(c(C)c1O)CCC(C)(C(=O)N1CCN(Cc3ccccc3)CC1)O2 (centres undefined) | 1000 nM |  |  | 
19 | Cc1c(C)c2c(c(C)c1O)CCC(C)(C(=O)NCCCCc1ccccc1)O2 (centres undefined) | 700 nM |  |  | 
20 | Cc1c(C)c2c(c(C)c1O)CCC(C)(C(=O)N1CCN(c3cc(N4CCCC4)nc(N4CCCC4)n3)CC1)O2 (centres undefined) | 500 nM |  | 17.5 | Lowest effective dose (Mus musculus [7]): 0.01 mg/kg; LD50 (Mus musculus [6]): 99.3%; LD50 (Mus musculus [1]): 115.2%
21 | Cc1c(C)c2c(c(C)c1O)CCC(C)(CN1CCN(c3ccc(Cl)cc3)CC1)O2 (centres undefined) | 900 nM |  |  | 
22 | C[C@H]1C[C@@H]2[C@H]([C@@H](O)C[C@@]3(C)[C@H]2CC[C@]3(O)C(=O)COC(=O)CCC(=O)[O-])[C@@]2(C)C=CC(=O)C=C12.[Na+] [METHYLPREDNISOLONE SODIUM SUCCINATE] |  | 15 mg/kg | 13.5 | 
23 | Cc1c(C)c2c(c(C)c1O)CCC(C)(C(=O)N1CCNCC1)O2 (centres undefined) | 10000 nM |  |  | 
24 | Cc1c(C)c2c(c(C)c1O)CCC(C)(CNc1ccncc1)O2 (centres undefined) | 16000 nM |  |  | 
25 | Cc1c(C)c2c(c(C)c1O)CCC(C)(C(=O)NCCN(C)C)O2 (centres undefined) | 8700 nM |  |  | Grip score (Mus musculus [5]): inactive
26 | Cc1c(C)c2c(c(C)c1O)CCC(C)(CN1CCN(c3cc(N4CCCC4)nc(N4CCCC4)n3)CC1)O2.Cl.Cl (stereo in doubt; 60) |  | 0.001 mg/kg | 11.5 | IC50 (Rattus norvegicus): 1100 nM
27 | Cc1c(C)c2c(c(C)c1O)CCC(C)(C(=O)O)O2 (centres undefined) [TROLOX] | 43000 nM |  |  | 
28 | Cc1c(C)c2c(c(C)c1O)CCC(C)(CNCc1cccnc1)O2 (centres undefined) | 48000 nM |  |  | 
29 | Cc1c(C)c2c(c(C)c1O)CCC(C)(C(=O)NCCCc1ccccc1)O2 (centres undefined) | 1000 nM |  |  | 
30 | Cc1c(C)c2c(c(C)c1O)CCC(C)(CN1CCN(c3cc(N4CCCC4)nc(N4CCCC4)n3)CC1)O2.Cl.Cl.O (centres undefined) |  |  | 13.7 and 14.7 | LD50 (Mus musculus [1]): 134.2%; IC50 (Rattus norvegicus): 600 nM; LD50 (Mus musculus [4]): 114%

Continued by falling IC50 (Rattus norvegicus; Rattus norvegicus, Brain), values first:

Row | IC50 (Rattus norvegicus; Rattus norvegicus, Brain) | SMILES | Lowest effective dose (Mus musculus [2]) | Grip score (Mus musculus [3]) | other results
31 | 47000 nM | Cc1c(C)c2c(c(C)c1O)CCC(C)(C(=O)NCc1cccnc1)O2 (centres undefined) |  |  | 
32 | 28000 nM | Cc1c(C)c2c(c(C)c1O)CC[C@@](C)(CCC[C@H](C)CCC[C@H](C)CCCC(C)C)O2 [ALPHA-TOCOPHEROL] |  |  | 
33 | 23000 nM | Cc1c(C)c2c(c(C)c1O)CCC(C)(C(=O)N1CCN(c3ncccn3)CC1)O2 (centres undefined) | 1 mg/kg | 12 | 
34 | 23000 nM | Cc1c(C)c2c(c(C)c1O)CCC(C)(CNCCc1ccccn1)O2 (centres undefined) |  |  | 
35 | 11000 nM | Cc1c(C)c2c(c(C)c1O)CCC(C)(C(=O)NCCc1ccccn1)O2 (centres undefined) |  |  | 
36 | 10000 nM | Cc1c(C)c2c(c(C)c1O)CCC(C)(C(=O)N1CCCC1)O2 (centres undefined) |  |  | 
37 | 5500 nM | COc1ccc(CNC(=O)C2(C)CCc3c(C)c(O)c(C)c(C)c3O2)cc1OC (centres undefined) |  |  | 
38 | 4100 nM | COc1ccc(CCNC(=O)C2(C)CCc3c(C)c(O)c(C)c(C)c3O2)cc1OC (centres undefined) |  |  | 
39 | 2300 nM | Cc1c(C)c2c(c(C)c1O)CCC(C)(C(=O)Nc1ccncc1)O2 (centres undefined) | 0.01 mg/kg | 11.5 | 
40 | 1800 nM | Cc1c(C)c2c(c(C)c1O)CCC(C)(C(=O)Nc1ccccn1)O2 (centres undefined) | 0.01 mg/kg | 14.4 | 
41 | 1700 nM | Cc1c(C)c2c(c(C)c1O)CCC(C)(CNCCN(C)C)O2 (centres undefined) |  |  | Grip score (Mus musculus [5]): inactive
42 | 1400 nM | Cc1c(C)c2c(c(C)c1O)CCC(C)(CN1CCCC1)O2 (centres undefined) |  |  | 
43 | 1300 nM | Cc1c(C)c2c(c(C)c1O)CCC(C)(CC(=O)N1CCN(c3cc(N4CCCC4)nc(N4CCCC4)n3)CC1)O2 (centres undefined) |  |  | Grip score (Mus musculus [5]): inactive
44 | 1300 nM | Cc1c(C)c2c(c(C)c1O)CCC(C)(CCN1CCN(c3cc(N4CCCC4)nc(N4CCCC4)n3)CC1)O2 (centres undefined) |  |  | Grip score (Mus musculus [5]): inactive
45 | 1000 nM | Cc1c(C)c2c(c(C)c1O)CCC(C)(CN1CCN(c3ncccn3)CC1)O2 (centres undefined) | 0.01 mg/kg | 10.3 | 
46 | 1000 nM | Cc1c(C)c2c(c(C)c1O)CCC(C)(CN1CCNCC1)O2 (centres undefined) |  |  | 
47 | 1000 nM | CCN(CC)c1ccc(N2CCN(CC3(C)CCc4c(C)c(O)c(C)c(C)c4O3)CC2)nc1N(CC)CC.Cl.O (centres undefined) | 0.01 mg/kg | 11.9 | 
48 | 1000 nM | Cc1c(C)c2c(c(C)c1O)CCC(C)(CN1CCN(c3ccccn3)CC1)O2.Cl.O (centres undefined) | 0.01 mg/kg | 10.7 | 
49 | 900 nM | Cc1c(C)c2c(c(C)c1O)CCC(C)(CNCCc1ccccc1)O2.O=C(O)C(=O)O (centres undefined) | 1 mg/kg | 8.7 | 
50 | 800 nM | Cc1c(C)c2c(c(C)c1O)CCC(C)(C(=O)N1CCN(c3ccc(Cl)cc3)CC1)O2 (centres undefined) |  |  | 
51 | 800 nM | Cc1c(C)c2c(c(C)c1O)CCC(C)(CNCCCCc1ccccc1)O2 (centres undefined) |  |  | 
52 | 700 nM | COc1ccc(N2CCN(C(=O)C3(C)CCc4c(C)c(O)c(C)c(C)c4O3)CC2)cc1 (centres undefined) |  |  | 
53 | 200 nM | Cc1c(C)c2c(c(C)c1O)CCC(C)(CNc1ccccn1)O2 (centres undefined) | 0.01 mg/kg | 12.3 | 
54 | 200 nM | COc1ccc(N2CCN(CC3(C)CCc4c(C)c(O)c(C)c(C)c4O3)CC2)cc1 (centres undefined) |  |  | 
